Columns and labels:
Rattus norvegicus [1] = assay: Anticonvulsant activity reported as duration in amygdala kindled rats at 350 mg/kg (after discharge); assay type: functional
Rattus norvegicus [2] = assay: Intraperitoneal (ip) toxicity tested in rats is the number of animals displaying neurotoxicity / number of animals tested (8) after 0.25 hr at 100 mg / kg; assay type: organism-based; design: dose 100 mg / kg; details: in vivo
In short: (§1)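 Special ip screen run by the ADD Program in male Sprague-Dawley rats. Test drug was given ip at 100 mg/kg as a solution or suspension in 0.5% methylcellulose. Neurotoxicity was scored at 0.25, 0.5, 1, 2, 4, 6, 8 and 24 h after dosing. Each result is reported as number of rats showing neurotoxicity over number tested.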

Rattus norvegicus [3] = assay: Intraperitoneal (ip) toxicity tested in rats is the number of animals displaying neurotoxicity / number of animals tested (8) after 0.50 h at 100 mg / kg; assay type: organism-based; design: dose 100 mg / kg; details: in vivo, 0.5 h; in short: as §1
Rattus norvegicus [4] = assay: Intraperitoneal (ip) toxicity tested in rats is the number of animals displaying neurotoxicity / number of animals tested (8) after 1 hr at 100 mg / kg; assay type: organism-based; design: dose 100 mg / kg; details: in vivo; in short: as §1
Rattus norvegicus [5] = assay: Intraperitoneal (ip) toxicity tested in rats is the number of animals displaying neurotoxicity / number of animals tested (8) after 2 h at 100 mg / kg; assay type: organism-based; design: dose 100 mg / kg; details: in vivo; in short: as §1
Rattus norvegicus [6] = assay: Intraperitoneal (ip) toxicity tested in rats is the number of animals displaying neurotoxicity / number of animals tested (8) after 24 hr at 100 mg / kg (Two testing animals died); assay type: organism-based; design: dose 100 mg / kg; details: in vivo; in short: as §1
Rattus norvegicus [7] = assay: Intraperitoneal (ip) toxicity tested in rats is the number of animals displaying neurotoxicity / number of animals tested (8) after 4 h at 100 mg / kg; assay type: organism-based; design: dose 100 mg / kg; details: in vivo; in short: as §1
Rattus norvegicus [8] = assay: Intraperitoneal (ip) toxicity tested in rats is the number of animals displaying neurotoxicity / number of animals tested (8) after 6 hr at 100 mg / kg; assay type: organism-based; design: dose 100 mg / kg; details: in vivo; in short: as §1
Rattus norvegicus [9] = assay: Intraperitoneal (ip) toxicity tested in rats is the number of animals displaying neurotoxicity / number of animals tested (8) after 8 hr at 100 mg / kg; assay type: organism-based; design: dose 100 mg / kg; details: in vivo; in short: as §1
Rattus norvegicus [10] = assay: Anticonvulsant activity reported as amygdala duration in amygdala kindled rats at 350 mg/kg (after discharge); assay type: functional
Rattus norvegicus [11] = assay: Anticonvulsant activity reported as duration in amygdala kindled rats at 350 mg/kg (Behavioral seizure); assay type: functional
Rattus norvegicus [12] = assay: Anticonvulsant activity reported as duration in amygdala kindled rats at 350 mg/kg (Forelimb clonus); assay type: functional
Rattus norvegicus [13] = assay: Anticonvulsant activity tested at seizure stage in amygdala kindled rats at 350 mg/kg; assay type: functional
Rattus norvegicus [14] = assay: Anticonvulsant activity reported as cortex latency in amygdala kindled rats at 350 mg/kg (after discharge); assay type: functional
Rattus norvegicus [15] = assay: Anticonvulsant activity reported as latency in amygdala kindled rats at 350 mg/kg (Behavioral seizure); assay type: functional
Rattus norvegicus [16] = assay: Anticonvulsant activity reported as latency in amygdala kindled rats at 350 mg/kg (Forelimb clonus); assay type: functional
[17] = Toxic dose was determined after intraperitoneal administration; assay type: toxicity, organism-based; details: rat, in vivo, ip
In short: (§2)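 Rats were dosed intraperitoneally, with compound given as a solution or a suspension in 0.5% methylcellulose. Neurotoxicity was scored 2.0 h after dosing in 8 animals per dose level (110–440 mg/kg). TD50 in mg/kg ip was derived from the dose–response, with a range given in parentheses.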

Rattus norvegicus [18] = species: Rattus norvegicus; assay: Number of animals protected from electroshock seizure / number of animals tested (8) after 0.25 hour at 3.6 mg / kg in maximal electroshock seizures (MES); assay type: functional
In short: (§3)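 For the intraperitoneal rat screen, compound was given as a solution or a suspension in 0.5% methylcellulose. Protection against maximal electroshock seizures was tested at 0.25 h or 0.50 h after dosing, in 8 animals per dose. Results are expressed as animals protected over animals tested, and ED50 in mg/kg ip, with a range, was derived from these counts.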

Rattus norvegicus [19] = species: Rattus norvegicus; assay: Number of animals protected from electroshock seizure / number of animals tested (8) after 0.25 hour at 4.5 mg / kg in maximal electroshock seizures (MES); assay type: functional; in short: as §3
Rattus norvegicus [20] = species: Rattus norvegicus; assay: Number of animals protected from electroshock seizure / number of animals tested (8) after 0.25 hour at 7.0 mg / kg in maximal electroshock seizures (MES); assay type: functional; in short: as §3
Rattus norvegicus [21] = species: Rattus norvegicus; assay: (§4) Protective index (TD50 / MES ED50); assay type: functional
Rattus norvegicus [22] = species: Rattus norvegicus; assay: Number of animals exhibiting neurotoxicity / number of animals tested (8) after 2.0 hr at 110 mg / kg; assay type: functional; in short: as §2
Rattus norvegicus [23] = species: Rattus norvegicus; assay: Number of animals exhibiting neurotoxicity / number of animals tested (8) after 2.0 hr at 180 mg / kg; assay type: functional; in short: as §2
Rattus norvegicus [24] = species: Rattus norvegicus; assay: Number of animals exhibiting neurotoxicity / number of animals tested (8) after 2.0 hr at 220 mg / kg; assay type: functional; in short: as §2
Rattus norvegicus [25] = species: Rattus norvegicus; assay: Number of animals exhibiting neurotoxicity / number of animals tested (8) after 2.0 hr at 440 mg / kg; assay type: functional; in short: as §2
Rattus norvegicus [26] = species: Rattus norvegicus; assay: Number of animals protected from electroshock seizure / number of animals tested (8) after 0.25 hour at 1.2 mg / kg in maximal electroshock seizures (MES); assay type: functional; in short: as §3
Rattus norvegicus [27] = assay: Anticonvulsant activity reported as duration in amygdala kindled rats at 500 mg/kg (Behavioral seizure); assay type: functional
Rattus norvegicus [28] = assay: Anticonvulsant activity reported as duration in amygdala kindled rats at 500 mg/kg (Forelimb clonus); assay type: functional
Rattus norvegicus [29] = assay: Anticonvulsant activity reported as duration in amygdala kindled rats at 500 mg/kg (after discharge); assay type: functional
Rattus norvegicus [30] = assay: Anticonvulsant activity reported as amygdala duration in amygdala kindled rats at 500 mg/kg (after discharge); assay type: functional
Rattus norvegicus [31] = assay: Anticonvulsant activity tested at seizure stage in amygdala kindled rats at 500 mg/kg; assay type: functional
Rattus norvegicus [32] = assay: Anticonvulsant activity reported as cortex latency in amygdala kindled rats at 500 mg/kg (after discharge); assay type: functional
Rattus norvegicus [33] = assay: Anticonvulsant activity reported as latency in amygdala kindled rats at 500 mg/kg (Behavioral seizure); assay type: functional
Rattus norvegicus [34] = assay: Anticonvulsant activity reported as latency in amygdala kindled rats at 500 mg/kg (Forelimb clonus); assay type: functional
Rattus norvegicus [35] = assay: Intraperitoneal (ip) toxicity tested in rats is the number of animals displaying neurotoxicity / number of animals tested (8) after 24 hr at 100 mg / kg; assay type: organism-based; design: dose 100 mg / kg; details: in vivo; in short: as §1
[36] = Protective index expressed as TD50 / ED50; assay type: functional
Mus musculus [37] = assay: Toxicity observed in mice at >750 mg/kg ip; No Toxicity; details: in vivo
Mus musculus [38] = assay: Effective dose administered intraperitoneally in mice at 15 minutes in maximal-electroshock (MES) test; details: ip, 0.25 h
[39] = Protective index expressed as TD50 / ED50; No toxicity; assay type: functional
Rattus norvegicus [40] = assay: Toxicity observed in rats at >500 mg/kg po; details: in vivo
[41] = as §4; assay type: functional
Rattus norvegicus [42] = species: Rattus norvegicus; assay: Number of animals protected from electroshock seizure / number of animals tested (8) after 0.50 hour at 1.0 mg / kg in maximal electroshock seizures (MES); assay type: functional; in short: as §3
Rattus norvegicus [43] = species: Rattus norvegicus; assay: Number of animals protected from electroshock seizure / number of animals tested (8) after 0.50 hour at 2.0 mg / kg in maximal electroshock seizures (MES); assay type: functional; in short: as §3
Rattus norvegicus [44] = species: Rattus norvegicus; assay: Number of animals protected from electroshock seizure / number of animals tested (8) after 0.50 hour at 3.0 mg / kg in maximal electroshock seizures (MES); assay type: functional; in short: as §3
Rattus norvegicus [45] = species: Rattus norvegicus; assay: Number of animals protected from electroshock seizure / number of animals tested (8) after 0.50 hour at 3.5 mg / kg in maximal electroshock seizures (MES); assay type: functional; in short: as §3
Rattus norvegicus [46] = species: Rattus norvegicus; assay: Number of animals protected from electroshock seizure / number of animals tested (8) after 0.50 hour at 4.0 mg / kg in maximal electroshock seizures (MES); assay type: functional; in short: as §3
Rattus norvegicus [47] = species: Rattus norvegicus; assay: Number of animals exhibiting neurotoxicity / number of animals tested (2) after 0.25-24 h at 64 mg / kg
Rattus norvegicus [48] = species: Rattus norvegicus; assay: Number of animals exhibiting neurotoxicity / number of animals tested (2) after 0.25-24 hr at 8 mg / kg
Rattus norvegicus [49] = species: Rattus norvegicus; assay: Number of animals exhibiting neurotoxicity / number of animals tested (2) after 0.25-24 hr at 16 mg / kg
Rattus norvegicus [50] = species: Rattus norvegicus; assay: Number of animals exhibiting neurotoxicity / number of animals tested (2) after 0.25-24 hr at 32 mg / kg

SMILES: COC(=O)C1C(=O)C=C(Nc2ccc(Cl)cc2)CC1C (stereo not given)
- Duration (Rattus norvegicus [1]): 79.6 s
- Toxicity (Rattus norvegicus [2]): 0
- Toxicity (Rattus norvegicus [3]): 3
- Toxicity (Rattus norvegicus [4]): 6
- Toxicity (Rattus norvegicus [5]): 7
- Toxicity (Rattus norvegicus [6]): 2
- Toxicity (Rattus norvegicus [7]): 2
- Toxicity (Rattus norvegicus [8]): 1
- Toxicity (Rattus norvegicus [9]): 0
- Duration (Rattus norvegicus [10]): 79.8 s
- Duration (Rattus norvegicus [11]): 82.3 s
- Duration (Rattus norvegicus [12]): 45.3 s
- Seizure stage (Rattus norvegicus [13]): 5
- Latency (Rattus norvegicus [14]): 2.7 s
- Latency (Rattus norvegicus [15]): 2.1 s
- Latency (Rattus norvegicus [16]): 9.2 s

SMILES: COC(=O)C1C(=O)C=C(Nc2ccc(Br)cc2)CC1C (stereo not given)
- TD50 [17]: 270 mg/kg
- No. of animals (Rattus norvegicus [18]): 5
- No. of animals (Rattus norvegicus [19]): 3
- No. of animals (Rattus norvegicus [20]): 7
- PI (Rattus norvegicus [21]): 67.4
- No. of animals (Rattus norvegicus [22]): 0
- No. of animals (Rattus norvegicus [23]): 2
- No. of animals (Rattus norvegicus [24]): 4
- No. of animals (Rattus norvegicus [25]): 6
- No. of animals (Rattus norvegicus [26]): 0

SMILES: COC(=O)C1C(=O)C=C(NCc2ccccc2)CC1C (stereo not given)
- Duration (Rattus norvegicus [27]): 79.5 s
- Duration (Rattus norvegicus [28]): 44.2 s
- Duration (Rattus norvegicus [29]): 78.9 s
- Duration (Rattus norvegicus [30]): 73.9 s
- Seizure stage (Rattus norvegicus [31]): 5
- Latency (Rattus norvegicus [32]): 2.8 s
- Latency (Rattus norvegicus [33]): 2.1 s
- Latency (Rattus norvegicus [34]): 9.3 s

SMILES: CCc1ccc(NC2=CC(=O)C(C(=O)OC)C(C)C2)cc1 (stereo not given)
- Toxicity (Rattus norvegicus [2]): 1
- Toxicity (Rattus norvegicus [3]): 5
- Toxicity (Rattus norvegicus [4]): 0
- Toxicity (Rattus norvegicus [5]): 0
- Toxicity (Rattus norvegicus [35]): 0
- Toxicity (Rattus norvegicus [7]): 0
- Toxicity (Rattus norvegicus [8]): 0
- PI [36]: > 6.6
- Toxicity (Mus musculus [37]): No Toxicity
- ED50 (Mus musculus [38]): 114 mg/kg

SMILES: CC1(C)CC(O)=C/C(=N\c2ccccc2)C1
- Toxicity (Rattus norvegicus [2]): 5
- Toxicity (Rattus norvegicus [3]): 7
- Toxicity (Rattus norvegicus [4]): 6
- Toxicity (Rattus norvegicus [5]): 6
- Toxicity (Rattus norvegicus [35]): 0
- Toxicity (Rattus norvegicus [7]): 3
- Toxicity (Rattus norvegicus [8]): 3
- PI [39]: > 13.7
- Toxicity (Rattus norvegicus [40]): Toxicity observed in mice at >500 mg/kg po
- ED50 (Mus musculus [38]): 36.4 mg/kg

SMILES: COC(=O)C1C(=O)C=C(Nc2ccc(C(F)(F)F)cc2)CC1C (stereo not given)
- PI [41]: > 21.7
- TD50 [17]: > 64 mg/kg
- No. of animals (Rattus norvegicus [42]): 0
- No. of animals (Rattus norvegicus [43]): 3
- No. of animals (Rattus norvegicus [44]): 3
- No. of animals (Rattus norvegicus [45]): 4
- No. of animals (Rattus norvegicus [46]): 7
- No. of animals (Rattus norvegicus [47]): 0
- No. of animals (Rattus norvegicus [48]): 0
- No. of animals (Rattus norvegicus [49]): 0
- No. of animals (Rattus norvegicus [50]): 0

Reference: ChEMBL document CHEMBL1126727, “Synthesis and anticonvulsant activity of enaminones. 2. Further structure-activity correlations” (J Med Chem, 1993)
